Assays:
[1] = Drug uptake in rhesus macaque monkey myocardium at 0.1 mCi by Patlak plot analysis; type: ADME, tissue-based, Macaca mulatta; conditions: in vivo
In short: (§1)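 Same monkey for all studies. Desipramine (0.010, 0.0316, 0.10 or 1.0 mg/kg; n = 1 each) in 2.0 mL saline infused i.v. over 20 min, with tracer injected 10 min after the infusion ended; 4 control studies. ROIs on myocardium and basal LV blood pool drawn on summed final four frames. Cp(t) derived from Cwb(t) × intact fraction × Cp/Cwb. Ki from compartmental modelling and Kp as Patlak slope, fitted against DMI dose to a variable-slope sigmoidal model.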

[2] = Drug uptake in rhesus macaque monkey myocardium at 0.1 mCi by compartmental modeling analysis; type: ADME, tissue-based, Macaca mulatta; in short: as §1
[3] = test system: Blood; assay: Biodistribution in Sprague-Dawley rat blood at 20 to 120 uCi, iv after 120 mins by gamma counting analysis; type: ADME, organism-based; conditions: in vivo, 2 h
In short: (§2)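 Sprague-Dawley rats (280–330 g), 2 male and 2 female per time point (5, 30, 60, 120 min), under light isoflurane, received a tail-vein bolus of 20–120 μCi tracer in 0.05–0.10 mL isotonic 60 mM sodium phosphate, pH 5.4. Tissues were weighed and gamma-counted. Decay-corrected dpm/g was normalized to injected dpm per kg body weight (%ID·kg/g).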

[4] = test system: Bone; assay: Biodistribution in Sprague-Dawley rat bone at 20 to 120 uCi, iv after 120 mins by gamma counting analysis; type: ADME, organism-based, Bone element; conditions: in vivo, 2 h; in short: as §2
[5] = test system: Muscle tissue; assay: Biodistribution in Sprague-Dawley rat muscle at 20 to 120 uCi, iv after 120 mins by gamma counting analysis; type: ADME, organism-based; conditions: in vivo, 2 h; in short: as §2
[6] = test system: Testes; assay: Biodistribution in Sprague-Dawley rat testes at 20 to 120 uCi, iv after 120 mins by gamma counting analysis; type: ADME, organism-based, Testis; conditions: in vivo, 2 h
In short: (§3)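 Male and female rats (2 per sex per time point, 280–330 g) under light isoflurane given tail-vein bolus of 20–120 μCi tracer in 0.05–0.10 mL isotonic 60 mM sodium phosphate, pH 5.4. Tissues sampled at 5, 30, 60 or 120 min, weighed and gamma-counted. Decay-corrected dpm per gram normalised to injected dpm and body weight, given as %ID·kg/g.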

[7] = test system: Ovary; assay: Biodistribution in Sprague-Dawley rat ovary at 20 to 120 uCi, iv after 120 mins by gamma counting analysis; type: ADME, organism-based, Female gonad; conditions: in vivo, 2 h
In short: (§4)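 Sprague-Dawley rats (280–330 g) under light isoflurane received a tail-vein bolus of 20–120 μCi tracer in 0.05–0.10 mL isotonic 60 mM sodium phosphate, pH 5.4. Sampling was at 5, 30, 60 or 120 min. […] were weighed and gamma-counted. Decay-corrected dpm/g was normalized to injected dpm per kg body weight (%ID·kg/g).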

[8] = test system: Adrenal; assay: Biodistribution in Sprague-Dawley rat adrenal at 20 to 120 uCi, iv after 120 mins by gamma counting analysis; type: ADME, organism-based, Adrenal tissue; conditions: in vivo, 2 h; in short: as §2
[9] = test system: Pancreas; assay: Biodistribution in Sprague-Dawley rat pancreas at 20 to 120 uCi, iv after 120 mins by gamma counting analysis; type: ADME, organism-based; conditions: in vivo, 2 h; in short: as §2
[10] = test system: Liver; assay: Biodistribution in Sprague-Dawley rat liver at 20 to 120 uCi, iv after 120 mins by gamma counting analysis; type: ADME, organism-based; conditions: in vivo, 2 h; in short: as §2
[11] = test system: Lung; assay: Biodistribution in Sprague-Dawley rat lung at 20 to 120 uCi, iv after 120 mins by gamma counting analysis; type: ADME, organism-based; conditions: in vivo, 2 h; in short: as §2
[12] = test system: Heart; assay: Biodistribution in Sprague-Dawley rat heart at 20 to 120 uCi, iv after 120 mins by gamma counting analysis; type: ADME, organism-based; conditions: in vivo, 2 h; in short: as §2
[13] = test system: Rattus norvegicus; assay: Biodistribution in Sprague-Dawley rat eyeballs at 20 to 120 uCi, iv after 120 mins by gamma counting analysis; type: ADME, organism-based, Eyeball of camera-type eye; conditions: in vivo, 2 h; in short: as §2
[14] = test system: Blood; assay: Biodistribution in Sprague-Dawley rat blood at 20 to 120 uCi, iv after 60 mins by gamma counting analysis; type: ADME, organism-based; conditions: in vivo, 1 h; in short: as §2
[15] = test system: Bone; assay: Biodistribution in Sprague-Dawley rat bone at 20 to 120 uCi, iv after 60 mins by gamma counting analysis; type: ADME, organism-based, Bone element; conditions: in vivo, 1 h; in short: as §2
[16] = test system: Kidney; assay: Biodistribution in Sprague-Dawley rat kidney at 20 to 120 uCi, iv after 60 mins by gamma counting analysis; type: ADME, organism-based; conditions: in vivo, 1 h; in short: as §2
[17] = test system: Adrenal; assay: Biodistribution in Sprague-Dawley rat adrenal at 20 to 120 uCi, iv after 60 mins by gamma counting analysis; type: ADME, organism-based, Adrenal tissue; conditions: in vivo, 1 h; in short: as §2
[18] = test system: Lung; assay: Biodistribution in Sprague-Dawley rat lung at 20 to 120 uCi, iv after 60 mins by gamma counting analysis; type: ADME, organism-based; conditions: in vivo, 1 h; in short: as §2
[19] = test system: Heart; assay: Biodistribution in Sprague-Dawley rat heart at 20 to 120 uCi, iv after 60 mins by gamma counting analysis; type: ADME, organism-based; conditions: in vivo, 1 h; in short: as §2
[20] = test system: Brain; assay: Biodistribution in Sprague-Dawley rat brain at 20 to 120 uCi, iv after 60 mins by gamma counting analysis; type: ADME, organism-based; conditions: in vivo, 1 h; in short: as §2
[21] = test system: Blood; assay: Biodistribution in Sprague-Dawley rat blood at 20 to 120 uCi, iv after 30 mins by gamma counting analysis; type: ADME, organism-based; conditions: in vivo, 0.5 h; in short: as §2
[22] = test system: Testes; assay: Biodistribution in Sprague-Dawley rat testes at 20 to 120 uCi, iv after 30 mins by gamma counting analysis; type: ADME, organism-based, Testis; conditions: in vivo, 0.5 h; in short: as §3
[23] = test system: Rattus norvegicus; assay: Biodistribution in Sprague-Dawley rat uterus at 20 to 120 uCi, iv after 30 mins by gamma counting analysis; type: ADME, organism-based; conditions: in vivo, 0.5 h; in short: as §3
[24] = test system: Rattus norvegicus; assay: Biodistribution in Sprague-Dawley rat stomach at 20 to 120 uCi, iv after 30 mins by gamma counting analysis; type: ADME, organism-based; conditions: in vivo, 0.5 h; in short: as §3
[25] = test system: Kidney; assay: Biodistribution in Sprague-Dawley rat kidney at 20 to 120 uCi, iv after 30 mins by gamma counting analysis; type: ADME, organism-based; conditions: in vivo, 0.5 h; in short: as §2
[26] = test system: Liver; assay: Biodistribution in Sprague-Dawley rat liver at 20 to 120 uCi, iv after 30 mins by gamma counting analysis; type: ADME, organism-based; conditions: in vivo, 0.5 h; in short: as §2
[27] = test system: Muscle tissue; assay: Biodistribution in Sprague-Dawley rat muscle at 20 to 120 uCi, iv after 5 mins by gamma counting analysis; type: ADME, organism-based; conditions: in vivo; in short: as §2
[28] = test system: Ovary; assay: Biodistribution in Sprague-Dawley rat ovary at 20 to 120 uCi, iv after 5 mins by gamma counting analysis; type: ADME, organism-based, Female gonad; conditions: in vivo; in short: as §4
[29] = test system: Kidney; assay: Biodistribution in Sprague-Dawley rat kidney at 20 to 120 uCi, iv after 5 mins by gamma counting analysis; type: ADME, organism-based; conditions: in vivo; in short: as §2
[30] = test system: Adrenal; assay: Biodistribution in Sprague-Dawley rat adrenal at 20 to 120 uCi, iv after 5 mins by gamma counting analysis; type: ADME, organism-based, Adrenal tissue; conditions: in vivo; in short: as §2
[31] = test system: Spleen; assay: Biodistribution in Sprague-Dawley rat spleen at 20 to 120 uCi, iv after 5 mins by gamma counting analysis; type: ADME, organism-based; conditions: in vivo; in short: as §3
[32] = test system: Liver; assay: Biodistribution in Sprague-Dawley rat liver at 20 to 120 uCi, iv after 5 mins by gamma counting analysis; type: ADME, organism-based; conditions: in vivo; in short: as §2
[33] = Drug metabolism in rhesus macaque monkey spinal column assessed as fluorine-18 level at 5 to 6 mCi, iv after 90 mins by sagittal PET analysis; type: ADME, organism-based, Macaca mulatta; conditions: in vivo, 1.5 h
[34] = Drug uptake in rhesus macaque monkey myocardium at 0.1 mCi after 10 to 30 mins by gamma counting analysis; type: ADME, Macaca mulatta; conditions: in vivo
[35] = test system: Nucleic Acid; assay: Ratio of drug level in heart to liver in rhesus macaque monkey at 5 to 6 mCi, iv after 90 mins by PET analysis; type: ADME, organism-based, Macaca mulatta; conditions: in vivo, 1.5 h
[36] = Drug uptake in rhesus macaque monkey lung at 5 to 6 mCi, iv after 90 mins by PET analysis; type: ADME, organism-based, Macaca mulatta; conditions: in vivo, 1.5 h
[37] = Drug uptake in rhesus macaque monkey left ventricle at 5 to 6 mCi, iv after 90 mins by PET analysis; type: ADME, organism-based, Macaca mulatta, Heart left ventricle; conditions: in vivo, 1.5 h
[38] = test system: Blood; assay: Drug uptake in rhesus macaque monkey whole blood at 0.1 mCi after 10 to 85 mins by gamma counting analysis; type: ADME, tissue-based, Macaca mulatta

N=C(N)NCCc1ccc([18F])c(O)c1
Kp [1]: 0.302 mL/min/g | Ki [2]: 0.341 mL/min/g | Drug uptake [3]: 0.009 % ID/g | Drug uptake [4]: 0.016 % ID/g | Drug uptake [5]: 0.015 % ID/g | Drug uptake [6]: 0.004 %IDKg/g | Drug uptake [7]: 0.129 %IDKg/g | Drug uptake [8]: 0.133 %IDKg/g | Drug uptake [9]: 0.121 %IDKg/g | Drug uptake [10]: 0.233 %IDKg/g | Drug uptake [11]: 0.036 %IDKg/g | Drug uptake [12]: 0.347 %IDKg/g | Drug uptake [13]: 0.026 %IDKg/g | Drug uptake [14]: 0.016 % ID/g | Drug uptake [15]: 0.027 % ID/g | Drug uptake [16]: 0.186 %IDKg/g | Drug uptake [17]: 0.193 %IDKg/g | Drug uptake [18]: 0.091 %IDKg/g | Drug uptake [19]: 0.526 %IDKg/g | Drug uptake [20]: 0.002 %IDKg/g | Drug uptake [21]: 0.022 %ID·kg/g | Drug uptake [22]: 0.01 %IDKg/g | Drug uptake [23]: 0.155 %IDKg/g | Drug uptake [24]: 0.11 %IDKg/g | Drug uptake [25]: 0.183 %IDKg/g | Drug uptake [26]: 0.406 %IDKg/g | Drug uptake [27]: 0.019 % ID/g | Drug uptake [28]: 0.194 %IDKg/g | Drug uptake [29]: 1.398 %IDKg/g | Drug uptake [30]: 0.203 %IDKg/g | Drug uptake [31]: 0.268 %IDKg/g | Drug uptake [32]: 0.477 %IDKg/g | Drug metabolism [33]: Active | SUV [34]: 1.2 | Ratio [35]: 2.5 | Drug uptake [36]: Not Active | Drug uptake [37]: Active | SUV [38]: 3.6
